≈ marks a conversion by molar mass, not a printed value.
Experiments:
[1] = Growth inhibition of human K/VP.5 cells incubated for 48 hrs by NBTI cell counting analysis; format: functional; conditions: K562, 48 h
[2] = system: Staphylococcus aureus; experiment: Antibacterial activity against methicillin-resistant Staphylococcus aureus USA300 by CLSI method; format: functional
[3] = system: Staphylococcus aureus; experiment: Antibacterial activity against Staphylococcus aureus harbouring GyrA D83N mutant by CLSI method; format: functional
[4] = system: Staphylococcus aureus; experiment: Antibacterial activity against Staphylococcus aureus ATCC 29213 by CLSI method; format: functional
[5] = system: Staphylococcus aureus; experiment: Antibacterial activity against Staphylococcus aureus 3527 by CLSI method; format: functional
[6] = biological target: DNA gyrase (Staphylococcus aureus, UniProt P0A0K8+P20831); experiment: Inhibition of Staphylococcus aureus Gyrase supercoiling activity assessed as reduction in supercoiling pBR322 DNA by measuring relaxation by bromophenol blue staining based TAE gel method; format: protein-complex assay
[7] = biological target: Topoisomerase IV (Staphylococcus aureus, UniProt P0C1S7+P0C1U9); experiment: Inhibition of Staphylococcus aureus topoisomerase IV decatenation activity using kDNA as substrate by ethidium bromide/bromophenol blue staining based agarose gel electrophoresis analysis; format: protein-complex assay
[8] = system: Staphylococcus aureus; experiment: Antibacterial activity against Staphylococcus aureus by CLSI method; format: functional
Summary of the method: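 MICs were determined by broth microdilution per CLSI guidelines, in triplicate at minimum. Strains were S. aureus ATCC 29213, MRSA USA300 and a cystic fibrosis respiratory isolate, and ranges are given where seen.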

[9] = system: Staphylococcus aureus; experiment: Antibacterial activity against cystic fibrosis isolate Staphylococcus aureus by CLSI method; format: functional
[10] = biological target: DNA gyrase (Staphylococcus aureus, UniProt P0A0K8+P20831, D83N); experiment: Inhibition of Staphylococcus aureus DNA Gyrase D83N mutant assessed as reduction in supercoiling pBR322 DNA by measuring relaxation by bromophenol blue staining based TAE gel method
[11] = system: Staphylococcus aureus; experiment: Selectivity ratio of IC50 for inhibition of Staphylococcus aureus Gyrase D83N mutant to IC50 for inhibition of Staphylococcus aureus Gyrase
Summary of the method: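 Ratio of two IC50s: the IC50 from the D83N mutant gyrase supercoiling assay (commercial kit) divided by the IC50 from the gel-based wild-type S. aureus gyrase supercoiling assay.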

[12] = system: Streptococcus pneumoniae; experiment: Antibacterial activity against Streptococcus pneumoniae by CLSI method; format: functional
[13] = system: Enterococcus sp.; experiment: Antibacterial activity against Enterococcus sp. by CLSI method; format: functional
[14] = system: Acinetobacter baumannii; experiment: Antibacterial activity against Acinetobacter baumannii by CLSI method; format: functional
[15] = system: Staphylococcus aureus; experiment: Selectivity index, ratio of IC50 for inhibition of Staphylococcus aureus topoisomerase IV decatenation activity to IC50 for inhibition of Staphylococcus aureus DNA gyrase supercoiling activity
Summary of the method: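 Both IC50s were measured in gel-based assays with S. aureus enzymes: supercoiling inhibition for DNA gyrase and decatenation inhibition for TopoIV. The ratio is TopoIV IC50 divided by gyrase IC50.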

## COc1ccc2ncc(F)c(C(O)C[C@H]3OC[C@H](NCc4cc5c(cn4)OCCO5)CO3)c2n1 (mixture of isomers)
[1]
  IC50: 232 µM
[2]
  MIC: 1 µg/mL (≈ 2.12 µM)
[3]
  MIC: 16 µg/mL (≈ 33.9 µM)
[4]
  MIC: 0.5 µg/mL (≈ 1.06 µM)
[5]
  MIC: 1 µg/mL (≈ 2.12 µM)
[6]
  IC50: 0.16 µM
[7]
  IC50: 8.8 µM

## COc1ccc2ncc(F)c(C[C@H](O)[C@H]3OC[C@H](NCc4ccc5c(c4)OCCO5)CO3)c2c1
[8]
  MIC50: 0.06 µg/mL (≈ 0.128 µM)
[9]
  MIC: 0.25 µg/mL (≈ 0.531 µM)
[10]
  IC50: 2.2 µM
[2]
  MIC: 0.125 µg/mL (≈ 0.266 µM)
[3]
  MIC: 4 µg/mL (≈ 8.5 µM)
[11]
  Ratio IC50: 72
[12]
  MIC50: 1 µg/mL (≈ 2.13 µM)
[13]
  MIC50: 0.06 µg/mL (≈ 0.128 µM)
[4]
  MIC: 0.125 µg/mL (≈ 0.266 µM)
[14]
  MIC50: 64 µg/mL (≈ 136 µM)
[5]
  MIC: 0.125 µg/mL (≈ 0.266 µM)
[6]
  IC50: 0.031 µM
[7]
  IC50: 2.3 µM
[15]
  Ratio IC50: 73

## COc1ccc2ncc(F)c(C[C@H](O)[C@H]3OC[C@H](NCc4ccc5c(n4)NC(=O)CO5)CO3)c2c1
[9]
  MIC: 0.5 µg/mL (≈ 1.03 µM)
[1]
  IC50: > 50 µM
[10]
  IC50: 1.9 µM
[2]
  MIC: 0.25 µg/mL (≈ 0.516 µM)
[3]
  MIC: 4 µg/mL (≈ 8.26 µM)
[4]
  MIC: 0.5 µg/mL (≈ 1.03 µM)
[5]
  MIC: 0.25 µg/mL (≈ 0.516 µM)
[6]
  IC50: 0.084 µM
[7]
  IC50: 1.3 µM

## COc1ccc2ncc(F)c(C(O)C[C@H]3OC[C@H](NCc4ccc5c(c4)OCCO5)CO3)c2n1 (mixture of isomers)
[9]
  MIC: 0.5 µg/mL (≈ 1.06 µM)
[1]
  IC50: 39.2 µM
[2]
  MIC: 0.25 µg/mL (≈ 0.53 µM)
[3]
  MIC: 8 µg/mL (≈ 17 µM)
[4]
  MIC: ≤ 0.25 µg/mL
[5]
  MIC: ≤ 0.25 µg/mL
[6]
  IC50: 0.022 µM
[7]
  IC50: 3.2 µM

## COc1ccc2ncc(F)c(C[C@H](O)[C@H]3OC[C@H](NCc4cc5c(cn4)OCS5)CO3)c2n1
[9]
  MIC: 0.25 µg/mL (≈ 0.527 µM)
[1]
  IC50: 118 µM
[10]
  IC50: 5.9 µM
[2]
  MIC: 0.125 µg/mL (≈ 0.263 µM)
[3]
  MIC: 1 µg/mL (≈ 2.11 µM)
[4]
  MIC: 0.06 µg/mL (≈ 0.126 µM)
[5]
  MIC: 0.125 µg/mL (≈ 0.263 µM)
[6]
  IC50: 0.099 µM
[7]
  IC50: 0.43 µM

## COc1ccc2ncc(F)c(C(O)C[C@H]3OC[C@H](NCc4cc5c(nn4)OCCS5)CO3)c2c1 (mixture of isomers)
[9]
  MIC: 1 µg/mL (≈ 2.05 µM)
[1]
  IC50: > 200 µM
[2]
  MIC: 1 µg/mL (≈ 2.05 µM)
[3]
  MIC: 16 µg/mL (≈ 32.8 µM)
[4]
  MIC: 0.5 µg/mL (≈ 1.02 µM)
[5]
  MIC: 1 µg/mL (≈ 2.05 µM)
[6]
  IC50: 0.37 µM
[7]
  IC50: 11 µM

## COc1ccc2ncc(F)c(C[C@H](O)[C@H]3OC[C@H](NCc4ccc(C)cc4)CO3)c2c1
[9]
  MIC: 0.25 µg/mL (≈ 0.586 µM)
[2]
  MIC: 0.5 µg/mL (≈ 1.17 µM)
[3]
  MIC: 8 µg/mL (≈ 18.8 µM)
[4]
  MIC: 0.25 µg/mL (≈ 0.586 µM)
[5]
  MIC: 0.5 µg/mL (≈ 1.17 µM)
[6]
  IC50: 0.014 µM
[7]
  IC50: 4.1 µM
[15]
  Ratio IC50: 294

## COc1ccc2ccc(F)c(C[C@H](O)[C@H]3OC[C@H](NCc4cc5c(nn4)OCCS5)CO3)c2n1
[9]
  MIC: 0.25 µg/mL (≈ 0.512 µM)
[10]
  IC50: 12 µM
[2]
  MIC: 0.5 µg/mL (≈ 1.02 µM)
[3]
  MIC: 4 µg/mL (≈ 8.19 µM)
[11]
  Ratio IC50: 99
[4]
  MIC: 0.25 µg/mL (≈ 0.512 µM)
[5]
  MIC: 0.5 µg/mL (≈ 1.02 µM)
[6]
  IC50: 0.12 µM
[7]
  IC50: 4.6 µM
[15]
  Ratio IC50: 39

## COc1ccc2ncc(F)c(C[C@H](O)[C@H]3OC[C@H](NCc4cc5c(nn4)OCCO5)CO3)c2c1
[9]
  MIC: 0.5 µg/mL (≈ 1.06 µM)
[10]
  IC50: 51 µM
[2]
  MIC: 2 µg/mL (≈ 4.23 µM)
[3]
  MIC: 16 µg/mL (≈ 33.9 µM)
[11]
  Ratio IC50: 60
[4]
  MIC: 1 µg/mL (≈ 2.12 µM)
[5]
  MIC: 2 µg/mL (≈ 4.23 µM)
[6]
  IC50: 0.84 µM
[7]
  IC50: 8.5 µM
[15]
  Ratio IC50: 10

## COc1ccc2ccc(F)c(C[C@H](O)[C@H]3OC[C@H](NCc4ccc5c(n4)NC(=O)CO5)CO3)c2n1
[9]
  MIC: 0.5 µg/mL (≈ 1.03 µM)
[1]
  IC50: > 50 µM
[10]
  IC50: 69 µM
[2]
  MIC: 0.25 µg/mL (≈ 0.516 µM)
[3]
  MIC: 2 µg/mL (≈ 4.13 µM)
[4]
  MIC: 0.25 µg/mL (≈ 0.516 µM)
[5]
  MIC: 0.25 µg/mL (≈ 0.516 µM)
[6]
  IC50: 0.095 µM
[7]
  IC50: 0.99 µM

## COc1ccc2ncc(F)c(C[C@H](O)[C@H]3OC[C@H](NCc4cc5c(nn4)OCCO5)CO3)c2n1
[9]
  MIC: 0.25 µg/mL (≈ 0.528 µM)
[1]
  IC50: > 200 µM
[10]
  IC50: 47 µM
[2]
  MIC: 0.25 µg/mL (≈ 0.528 µM)
[3]
  MIC: 2 µg/mL (≈ 4.22 µM)
[4]
  MIC: 0.125 µg/mL (≈ 0.264 µM)
[5]
  MIC: 0.25 µg/mL (≈ 0.528 µM)
[6]
  IC50: 32 µM
[7]
  IC50: 4.8 µM

## COc1ccc2ncc(=O)n(CC(O)[C@H]3OC[C@H](NCc4ccc5c(c4)OCCO5)CO3)c2c1 (mixture of isomers)
[9]
  MIC: 0.25 µg/mL (≈ 0.532 µM)
[1]
  IC50: 71.1 µM
[2]
  MIC: 0.5 µg/mL (≈ 1.06 µM)
[3]
  MIC: 8 µg/mL (≈ 17 µM)
[4]
  MIC: 0.125 µg/mL (≈ 0.266 µM)
[5]
  MIC: 0.5 µg/mL (≈ 1.06 µM)
[6]
  IC50: 0.019 µM
[7]
  IC50: 4 µM

## COc1ccc2ccc(F)c(C[C@H](O)[C@H]3OC[C@H](NCc4cc5c(cn4)OCCO5)CO3)c2n1
[9]
  MIC: 0.125 µg/mL (≈ 0.265 µM)
[2]
  MIC: 0.25 µg/mL (≈ 0.53 µM)
[3]
  MIC: 2 µg/mL (≈ 4.24 µM)
[4]
  MIC: 0.125 µg/mL (≈ 0.265 µM)
[5]
  MIC: 0.125 µg/mL (≈ 0.265 µM)
[6]
  IC50: 0.013 µM
[7]
  IC50: 0.87 µM
[15]
  Ratio IC50: 67

Source: ChEMBL document CHEMBL4837261, “Optimization of TopoIV Potency, ADMET Properties, and hERG Inhibition of 5-Amino-1,3-dioxane-Linked Novel Bacterial Topoisomerase Inhibitors: Identification of a Lead with In Vivo Efficacy against MRSA” (J Med Chem, 2021)
